According to ChEMBL document CHEMBL1811844, “Design, synthesis, and biological evaluation of triazolo-pyrimidine derivatives as novel inhibitors of hepatitis B virus surface antigen (HBsAg) secretion” (J Med Chem, 2011):

Columns and labels:
Mus musculus [1] = experiment: Toxicity in HBV infected transgenic 1.3.32 mouse assessed as morphological changes at 7.9 to 25 mg/kg, po qd for 14 days; type: organism-based; set-up: dose 7.9-25 mg/kg, route oral; conditions: in vivo, 336 h
Method in brief: (§1)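 HBV-transgenic mice (strain 1.3.32), 10 per group, randomised; oral gavage once daily for 14 days at 25 or 7.9 mg/kg in NMP:Solutol HS15/saline vehicle; vehicle-only group. Weighed before the first dose and after 3 days; observed one hour after each dose. Tail-vein blood taken before dosing, at day 7 and at day 14 necropsy, each 3 h post-dose, for serum chemistry.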

Mus musculus [2] = experiment: Acute toxicity in CL57BL/6 mouse assessed as effect on serum blood urea nitrogen level at 25 mg/kg, iv administered as single dose after 24 hrs; type: organism-based; set-up: dose 25 mg/kg, route intravenous; conditions: in vivo
Method in brief: (§2)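 Female C57BL/6 mice, four per group, randomized, each given one tail-vein injection of a 2 mg/mL solution in 1:1 NMP:Solutol HS15 diluted with saline; a vehicle-only group served as control. Mice were watched for the first hour and sacrificed at 24 h with necropsy. Serum was collected and run on an automated chemistry and electrolyte analyser.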

Mus musculus [3] = experiment: Acute toxicity in CL57BL/6 mouse assessed as effect on mean corpuscular volume at 25 mg/kg, iv administered as single dose after 24 hrs; type: organism-based; set-up: dose 25 mg/kg, route intravenous; conditions: in vivo
Method in brief: as §2, with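 “watched closely” for “watched”, “Whole blood” for “Serum”, “taken for complete blood counts” for “collected and run”, “haematology” for “chemistry and electrolyte”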

Hepatitis B virus [4] = experiment: Antiviral activity against lamivudine/telbivudine-resistant Hepatitis B virus harboring polymerase L528M and M552V mutant in human HepG2 cells assessed as inhibition of HBsAg secretion by ELISA; type: functional, organism-based
[5] = Cytotoxicity against human HepG2(2.2.15) cells by MTT assay; type: cell-based
Mus musculus [6] = experiment: Toxicity in HBV infected transgenic 1.3.32 mouse assessed as change in serum total protein level at 7.9 to 25 mg/kg, po qd for 14 days; type: organism-based; set-up: dose 7.9-25 mg/kg, route oral; conditions: in vivo, 336 h; method in brief: as §1
Hepatitis B virus [7] = experiment: Antiviral activity against entecavir-resistant Hepatitis B virus harboring polymerase L528M, M552V, T532G and S550I mutant in human HepG2 cells assessed as inhibition of HBsAg secretion by ELISA; type: functional, organism-based
Mus musculus [8] = experiment: Toxicity in HBV infected transgenic 1.3.32 mouse assessed as elevation in serum bilirubin level at 7.9 to 25 mg/kg, po qd for 14 days; type: organism-based; set-up: dose 7.9-25 mg/kg, route oral; conditions: in vivo, 336 h; method in brief: as §1
Mus musculus [9] = experiment: Toxicity in HBV infected transgenic 1.3.32 mouse assessed as elevation in serum alanine aminotransferase level at 7.9 to 25 mg/kg, po qd for 14 days; type: organism-based; set-up: dose 7.9-25 mg/kg, route oral; conditions: in vivo, 336 h; method in brief: as §1
Mus musculus [10] = experiment: Acute toxicity in CL57BL/6 mouse assessed as effect on hematocrit at 25 mg/kg, iv administered as single dose after 24 hrs; type: organism-based; set-up: dose 25 mg/kg, route intravenous; conditions: in vivo
Method in brief: as §2, with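 “watched closely” for “watched”, “Whole blood” for “Serum”, “taken for complete blood counts” for “collected and run”, “haematology” for “chemistry and electrolyte”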

Mus musculus [11] = experiment: Acute toxicity in CL57BL/6 mouse assessed as effect on serum K+ level at 25 mg/kg, iv administered as single dose after 24 hrs; type: organism-based; set-up: dose 25 mg/kg, route intravenous; conditions: in vivo; method in brief: as §2
Hepatitis B virus [12] = experiment: Antiviral activity against lamivudine/telbivudine-resistant Hepatitis B virus harboring polymerase M552I mutant in human HepG2 cells assessed as inhibition of HBsAg secretion by ELISA; type: functional, organism-based
Mus musculus [13] = experiment: Acute toxicity in CL57BL/6 mouse assessed as effect on serum Na+ level at 25 mg/kg, iv administered as single dose after 24 hrs; type: organism-based; set-up: dose 25 mg/kg, route intravenous; conditions: in vivo; method in brief: as §2
Mus musculus [14] = experiment: Acute toxicity in CL57BL/6 mouse assessed as effect on basophils percent at 25 mg/kg, iv administered as single dose after 24 hrs; type: organism-based; set-up: dose 25 mg/kg, route intravenous; conditions: in vivo
Method in brief: as §2, with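 “watched closely” for “watched”, “Whole blood” for “Serum”, “taken for complete blood counts” for “collected and run”, “haematology” for “chemistry and electrolyte”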

Mus musculus [15] = experiment: Acute toxicity in CL57BL/6 mouse assessed as effect on serum albumin level at 25 mg/kg, iv administered as single dose after 24 hrs; type: organism-based; set-up: dose 25 mg/kg, route intravenous; conditions: in vivo; method in brief: as §2
Mus musculus [16] = experiment: Acute toxicity in CL57BL/6 mouse assessed as effect on serum glucose level at 25 mg/kg, iv administered as single dose after 24 hrs; type: organism-based; set-up: dose 25 mg/kg, route intravenous; conditions: in vivo; method in brief: as §2
Mus musculus [17] = experiment: Acute toxicity in CL57BL/6 mouse assessed as effect on mean platelet volume at 25 mg/kg, iv administered as single dose after 24 hrs; type: organism-based; set-up: dose 25 mg/kg, route intravenous; conditions: in vivo
Method in brief: as §2, with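 “watched closely” for “watched”, “Whole blood” for “Serum”, “taken for complete blood counts” for “collected and run”, “haematology” for “chemistry and electrolyte”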

Rattus norvegicus = experiment: Half life in fasted Sprague-Dawley rat plasma at 5 mg/kg, iv by LC/MS/MS analysis; type: ADME, organism-based; set-up: dose 5 mg/kg, route intravenous; conditions: in vivo
Method in brief: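 Male Sprague-Dawley rats, 3 per treatment, carried jugular cannulae and were fasted 12 h with water. Compound was formulated at 2 mg/mL in 1:1 NMP:Solutol HS15 diluted with saline. Dosing was 5 mg/kg iv or 25 mg/kg oral gavage. Blood was drawn predose and at 5, 15, 30 min, 1, 3 and 6 h. Plasma was quantified by LC-MS/MS against an 8-point standard curve.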

Mus musculus [18] = experiment: Acute toxicity in CL57BL/6 mouse assessed as effect on serum alanine aminotransferase level at 25 mg/kg, iv administered as single dose after 24 hrs; type: organism-based; set-up: dose 25 mg/kg, route intravenous; conditions: in vivo; method in brief: as §2
Mus musculus [19] = experiment: Acute toxicity in CL57BL/6 mouse assessed as reduction in platelets count at 25 mg/kg, iv administered as single dose after 24 hrs; type: organism-based; set-up: dose 25 mg/kg, route intravenous; conditions: in vivo
Method in brief: (§3)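 Female C57BL/6 mice, four per group, randomised; single tail-vein bolus in NMP:Solutol HS15 (1:1) diluted with saline to 2 mg/mL, injected within 10 min of preparation; vehicle-only group. Close observation for the first hour; sacrifice and necropsy at 24 h. Whole-blood complete blood counts and serum chemistry, including total bilirubin and total protein, were measured.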

Mus musculus [20] = experiment: Toxicity in HBV infected transgenic 1.3.32 mouse assessed as weight loss at 7.9 to 25 mg/kg, po qd for 14 days; type: organism-based; set-up: dose 7.9-25 mg/kg, route oral; conditions: in vivo, 336 h; method in brief: as §1
Mus musculus [21] = experiment: Toxicity in HBV infected transgenic 1.3.32 mouse assessed as change in blood urea nitrogen level at 7.9 to 25 mg/kg, po qd for 14 days; type: organism-based; set-up: dose 7.9-25 mg/kg, route oral; conditions: in vivo, 336 h; method in brief: as §1
Mus musculus [22] = experiment: Acute toxicity in CL57BL/6 mouse assessed as increase in lymphocytes count at 25 mg/kg, iv administered as single dose after 24 hrs; type: organism-based; set-up: dose 25 mg/kg, route intravenous; conditions: in vivo; method in brief: as §3
Mus musculus [23] = experiment: Toxicity in HBV infected transgenic 1.3.32 mouse assessed as behavioral changes at 7.9 to 25 mg/kg, po qd for 14 days; type: organism-based; set-up: dose 7.9-25 mg/kg, route oral; conditions: in vivo, 336 h; method in brief: as §1
Mus musculus [24] = experiment: Toxicity in HBV infected transgenic 1.3.32 mouse assessed as change in serum glucose level at 7.9 to 25 mg/kg, po qd for 14 days; type: organism-based; set-up: dose 7.9-25 mg/kg, route oral; conditions: in vivo, 336 h; method in brief: as §1
Mus musculus [25] = experiment: Acute toxicity in CL57BL/6 mouse assessed as effect on eosinophils percent at 25 mg/kg, iv administered as single dose after 24 hrs; type: organism-based; set-up: dose 25 mg/kg, route intravenous; conditions: in vivo
Method in brief: as §2, with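 “watched closely” for “watched”, “Whole blood” for “Serum”, “taken for complete blood counts” for “collected and run”, “haematology” for “chemistry and electrolyte”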

Mus musculus [26] = experiment: Acute toxicity in CL57BL/6 mouse assessed as effect on serum amylase level at 25 mg/kg, iv administered as single dose after 24 hrs; type: organism-based; set-up: dose 25 mg/kg, route intravenous; conditions: in vivo; method in brief: as §2
Mus musculus [27] = experiment: Toxicity in HBV infected transgenic 1.3.32 mouse assessed as change in serum amylase level at 7.9 to 25 mg/kg, po qd for 14 days; type: organism-based; set-up: dose 7.9-25 mg/kg, route oral; conditions: in vivo, 336 h; method in brief: as §1
Mus musculus [28] = experiment: Acute toxicity in CL57BL/6 mouse assessed as mortality at 25 mg/kg, iv administered as single dose after 24 hrs; type: organism-based; set-up: dose 25 mg/kg, route intravenous; conditions: in vivo; method in brief: as §3
Hepatitis B virus [29] = experiment: Antiviral activity against adefovir-resistant Hepatitis B virus harboring polymerase N584T mutant in human HepG2 cells assessed as inhibition of HBsAg secretion by ELISA; type: functional, organism-based
Mus musculus [30] = experiment: Acute toxicity in CL57BL/6 mouse assessed as effect on white blood cells count at 25 mg/kg, iv administered as single dose after 24 hrs; type: organism-based; set-up: dose 25 mg/kg, route intravenous; conditions: in vivo; method in brief: as §3

SMILES: Fc1cccc(Cl)c1C1CC(c2ccc(Cl)cc2)Nc2ncnn21 (racemic)
- Activity (Mus musculus [1]): Non-toxic
- Activity (Mus musculus [2]): Non-toxic
- Activity (Mus musculus [3]): Non-toxic
- EC50 (Hepatitis B virus [4]): 10.3 µM
- CC50 [5]: > 50 µM
- Activity (Mus musculus [6]): Non-toxic
- EC50 (Hepatitis B virus [7]): 8.3 µM
- Activity (Mus musculus [8]): Toxic
- Activity (Mus musculus [9]): Toxic
- Activity (Mus musculus [10]): Non-toxic
- Activity (Mus musculus [11]): Non-toxic
- EC50 (Hepatitis B virus [12]): 9.1 µM
- Activity (Mus musculus [13]): Non-toxic
- Activity (Mus musculus [14]): Non-toxic
- Activity (Mus musculus [15]): Non-toxic
- Activity (Mus musculus [16]): Non-toxic
- Activity (Mus musculus [17]): Non-toxic
- t1/2 (Rattus norvegicus): 2.17 h
- Activity (Mus musculus [18]): Non-toxic
- Activity (Mus musculus [19]): Toxic
- Activity (Mus musculus [20]): Non-toxic
- Activity (Mus musculus [21]): Non-toxic
- Activity (Mus musculus [22]): Toxic
- Activity (Mus musculus [23]): Non-toxic
- Activity (Mus musculus [24]): Non-toxic
- Activity (Mus musculus [25]): Non-toxic
- Activity (Mus musculus [26]): Non-toxic
- Activity (Mus musculus [27]): Non-toxic
- Activity (Mus musculus [28]): Non-toxic
- EC50 (Hepatitis B virus [29]): 5.6 µM
- Activity (Mus musculus [30]): Non-toxic
